Compound activity deposited in PubChem BioAssay by Johns Hopkins Ion Channel Center.
MrgX1 ag – activates human MrgX1 receptor signaling | B-score at 10 µM | Q96LB2 | MrgX1-HEK293 cells, Fluo-4 calcium fluorescence, agonist mode; active compounds read high | 310,000 tested, 0.44% active;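 active means calcium response B-score plate-corrected fluorescence ratio at least 3 library SD, with starting fluorescence B-score inside 5 SD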
Target sequence (Q96LB2 whole entry, looked up): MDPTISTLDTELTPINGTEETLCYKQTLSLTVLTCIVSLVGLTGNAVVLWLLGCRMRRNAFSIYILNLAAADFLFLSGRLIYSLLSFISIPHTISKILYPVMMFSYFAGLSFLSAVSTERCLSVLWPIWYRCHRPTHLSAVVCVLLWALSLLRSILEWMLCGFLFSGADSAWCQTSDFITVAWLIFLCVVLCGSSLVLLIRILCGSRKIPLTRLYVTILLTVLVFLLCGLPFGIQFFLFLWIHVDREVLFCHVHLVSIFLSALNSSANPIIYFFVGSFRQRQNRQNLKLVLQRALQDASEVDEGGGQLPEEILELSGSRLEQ
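Test system: HEK293 cells stably expressing human MrgX1 receptor; Input: fifteen thousand cells per well; Dosing: compound delivered in addition one of three; Schedule: overnight seeding, then 1 h dark dye loading; Technique: Fluo-4 NW calcium fluorescence; Measure: B-scored fluorescence response ratio; Controls: positive and negative controls per plate.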
RGS4 pot – potentiators or activators of RGS4 | B-score at 10 µM | 310,000 tested, 0.92% active | HEK293 M3R/inducible RGS4, carbachol calcium flux Fluo4; active compounds read low;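 active means B-score of the integrated calcium signal more than 4 SD below the library mean, with starting fluorescence not abnormally high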;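 further: negative B-score means reduced calcium response which marks RGS4 activation or potentiation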
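Test system: HEK293 cells with stable M3R and inducible RGS4; also added: carbachol at ECmax as muscarinic agonist stimulus; schedule: dye loading 30 min 37 °C, buffer rest 30 min RT; technique: kinetic calcium fluorescence imaging with Fluo4-AM dye, 2 µM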
MrgX1 antag – antagonists of human MrgX1 receptor | Q96LB2 | MRGX1-HEK293 calcium flux, Fluo-4, BAM8-22 antagonism; active compounds read low | B-score at 10 µM | 310,000 tested, 1.3% active | AID 588676;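 active means calcium-response B-score plate-corrected more than 3 library SD below zero, starting fluorescence within 5 deviations, no agonist response on first addition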;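 further: peak minus trough fluorescence over baseline after final BAM8-22 challenge near maximal dose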
MrgX1 PAM – allosterically activates human MrgX1 receptor signaling; MrgX1-HEK293, Fluo-4 calcium flux, FDSS; active compounds read high; 310,000 tested, 0.63% active; B-score at 10 µM;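 active means plate-corrected calcium response at least 3 library SD above typical, normal starting fluorescence, not activating the receptor alone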;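 further: compound read alongside a low EC10 to EC30 dose of BAM8-22 agonist; peak minus trough fluorescence over baseline measured at the second addition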
RGS4 block – human RGS4 inhibition | HEK293 M3R/RGS4 inducible, Fluo-4 calcium flux; active compounds read high; triggered by carbachol at its EC20 | 310,000 tested, 0.45% active | AID 463165 | B-score at 10 µM;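 active means B-score, a plate-corrected calcium signal, over three deviations above library mean, with baseline fluorescence within five deviations of library mean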;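 further: RGS4 expression induced by doxycycline in cells with stable M3 receptor; B-score is computed from the integrated fluorescence ratio over baseline after carbachol; higher B-score means a larger calcium signal and so more RGS4 inhibition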
Target sequence (P49798 whole entry, looked up): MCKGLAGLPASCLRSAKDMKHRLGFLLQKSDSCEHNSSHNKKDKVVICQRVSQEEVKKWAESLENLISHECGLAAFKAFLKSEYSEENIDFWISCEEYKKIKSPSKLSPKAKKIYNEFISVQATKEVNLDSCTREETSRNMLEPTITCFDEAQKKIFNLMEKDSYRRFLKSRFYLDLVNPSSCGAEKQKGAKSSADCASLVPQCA
RGS4 inh valid – RGS4 inhibitor validation | shares compounds with RGS4 block | HEK293 M3R/RGS4, carbachol calcium Fluo-4 fluorescence; carbachol added at its EC20; 0 = buffer wells, 100 = carbachol control | calcium response, % at 10 µM | 1,700 tested, 65% active | AID 492999;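 active means duplicate-averaged calcium response above the buffer-only control mean plus 5 SD of those controls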;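 further: integrated fluorescence ratio F max minus min over baseline F0; higher response in RGS4-induced cells means RGS4 inhibition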
M3R Ca ctr – checks RGS4 inhibitor effects in non-induced HEK293 M3R cells; shares compounds with RGS4 block; carbachol calcium Fluo-4; submaximal (EC20) carbachol stimulus; buffer wells 0%, carbachol control wells 100%; activity (percent), % at 10 µM; 1,900 tested, 20% active; AID 493000; call rule not given here;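 further: RGS4 induction absent so cells express M3R without RGS4; higher means more calcium signal and flags a non-specific hit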
M3R basal Ca ctr – second counter-screen for RGS4 inhibitors: non-induced cells without carbachol; shares compounds with RGS4 block; HEK293 M3R/RGS4 non-induced, Fluo-4 calcium, no carbachol; normalised: buffer wells 0%, carbachol wells 100%; calcium response (agonist-mode artifact), % at 10 µM; 1,900 tested, 22% active; AID 493001;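 active means duplicate-averaged calcium rise in uninduced cells above buffer wells' mean plus 5 SD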
Of the large screens only hits and unclear results are named; the others gave an inactive call (follow-up assays come after a bar, where shown). Only some compounds are listed: those with a hit (about 3.5% of all), similar ones and a draw of the others.

Cc1c(CCOC(=O)C23CC4CC(CC(C)(C4)C2)C3)sc[n+]1CC(=O)c1ccccc1	none
Cc1[nH]n(-c2ccccc2)c(=O)c1C(C[N+](=O)[O-])c1ccc(Br)cc1 (stereo unspecified)	MrgX1 PAM 6.83, RGS4 block 8.39 | RGS4 inh valid 32.0% | M3R Ca ctr 51.0% | M3R basal Ca ctr 27.5%
C[n+]1c(/C=C/c2ccc(O)cc2)ccc2ccccc21	none
CCN(CC)CCCNC(=O)c1ccc2c(SCC(=O)O)c3c(nc2c1)CCC3	none
O=C(NC1=C(Nc2ccc(Cl)cc2)C(=O)c2ccccc2C1=O)c1ccccc1	none
CCC(=O)[C@@]1(C)[C@H](C)C[C@H]2[C@@H]3CCC4=CC(=O)C=C[C@]4(C)[C@H]3[C@@H](O)C[C@@]21C	none (no result: RGS4 pot, RGS4 block)
CC(=O)Nc1ccc(-c2nnc(SCC(=O)Nc3ccc4c(c3)oc3ccccc34)n2C)cc1	none | M3R Ca ctr inactive | M3R basal Ca ctr 16.0%
COc1ccc(CNCC(O)COc2cccc3c2OC(C)(C)C3)cc1 (stereo unspecified)	none
O=C(Nc1ccccc1C(=O)O)c1cccc(S(=O)(=O)Nc2ccc(Br)cc2)c1	none
N#C/C(=C(/O)COc1ccccc1)c1nc2ccccc2s1	none
COC(=O)[C@@H]1C[C@H]2CC[C@H](O)C[C@H]2N1Cc1ccc(Cl)cc1	none
O=C(N/N=C/c1ccc(-c2cccc([N+](=O)[O-])c2)o1)[C@H]1C[C@@H]1c1ccccc1	RGS4 block 5.7 | RGS4 inh valid inactive | M3R Ca ctr inactive | M3R basal Ca ctr inactive
COc1c(/C=C2\SC(=Nc3ccccc3Cl)NC2=O)cccc1[N+](=O)[O-]	RGS4 block 8.5 | RGS4 inh valid 34% | M3R Ca ctr 70% | M3R basal Ca ctr inactive
O=C(O)COc1ccc(/C=N/n2c(COc3ccccc3)nc3ccccc3c2=O)cc1	none
Cc1c(CCC(=O)NCCCCCC(=O)O)c(=O)oc2c(C)c3oc4c(c3cc12)CCCC4	none
CC(Nc1nc(-c2cccc(Br)c2)cs1)c1nc2cc(Cl)c(N3CCCCC3)cc2n1CCOCCO (stereo unspecified)	RGS4 block 8.25 | RGS4 inh valid 10.0% | M3R Ca ctr inactive | M3R basal Ca ctr inactive
O=C(O)CCCN1C(=O)/C(=C/c2ccc(-c3nc4ccccc4s3)o2)SC1=S	RGS4 pot -9.2, RGS4 block 22 | RGS4 inh valid 8.0% | M3R Ca ctr inactive | M3R basal Ca ctr 389%
COc1ccccc1N1CCN(C2CCC(C)CC2)CC1 (stereo unspecified)	none
Cc1ccc2[nH]c3c(c2c1)CN(C(=O)CN1c2ccc(F)cc2CCC1C)CC3 (stereo unspecified)	RGS4 block 9 | RGS4 inh valid 23% | M3R Ca ctr inactive | M3R basal Ca ctr inactive
CC(=O)Nc1cccc(C(=O)/C=C/c2ccc(Br)cc2)c1	RGS4 block 7.2 | RGS4 inh valid inactive | M3R Ca ctr inactive | M3R basal Ca ctr inactive
Cc1cc(C)n2nc(Sc3ncccc3[N+](=O)[O-])nc2n1	RGS4 block 9.5 | RGS4 inh valid 28% | M3R Ca ctr 34% | M3R basal Ca ctr inactive
COC(=O)c1ccc(Cn2cnc3cnccc32)cc1	none
Cc1ccc(NC2CCCN(C(=O)c3cc(C(C)C)[nH]n3)C2)cc1C (stereo unspecified)	none
CC(NS(=O)(=O)c1ccc([N+](=O)[O-])cc1)C(=O)NN (stereo unspecified)	none
FC(F)(F)c1cc(CCN2CCNC[C@H]2Cc2cccc3ccccc23)cc(C(F)(F)F)c1	RGS4 block 5.1 | RGS4 inh valid 7.0% | M3R Ca ctr inactive | M3R basal Ca ctr inactive
Cc1cccc2sc(NNC(=O)c3ccc(S(=O)(=O)N4CCCC(C)C4)cc3)nc12 (stereo unspecified)	none | RGS4 inh valid inactive | M3R Ca ctr inactive | M3R basal Ca ctr inactive
Cc1ccc(F)cc1NC(=O)CN1CCN(Cc2ccccc2)CC1	none
O=C1CC2(CCN(C(=O)c3cccc(F)c3)CC2)Oc2ccccc21	none
CCOC(=O)Cn1c(C)[n+](CC(=O)c2ccccc2)c2ccccc21	none
COc1ccc(C(=O)CCS(=O)(=O)c2ccc(C)cc2)cc1OC	RGS4 block 28.9 | RGS4 inh valid 79.5% | M3R Ca ctr 58.0% | M3R basal Ca ctr 20.5%
Cc1ccc(/C=C(\NC(=O)c2ccc(C)cc2)c2nc(=S)[nH][nH]2)cc1	RGS4 block 11 | RGS4 inh valid 35% | M3R Ca ctr 44% | M3R basal Ca ctr inactive
CNC(=S)N/N=C/c1c(C)nn(-c2ccccc2)c1Cl	none
COc1ccc(C2CC(c3ccccc3)=NN2c2ccc(S(N)(=O)=O)cc2)cc1OC (stereo unspecified)	RGS4 block 8.5 | RGS4 inh valid 53% | M3R Ca ctr 66% | M3R basal Ca ctr inactive
CCCCc1c(O)nc(SCC(=O)c2ccccc2)n(-c2ccccc2OC)c1=O	none
CCOC(=O)c1c(NC(=O)CSc2nnc3c(n2)[nH]c2ccccc23)sc2c1CCN(C)C2	none
COC(=O)c1cc(=O)n(-c2ccccc2)c(=Nc2ccccc2)s1	RGS4 block 8.05 | RGS4 inh valid 19.0% | M3R Ca ctr inactive | M3R basal Ca ctr inactive
CC(=O)NS(=O)(=O)c1ccc(NC(=O)NC2CCCCC2)cc1	none
CCCCCCc1ccc(-c2ncc(N)cn2)cc1	RGS4 block 6.7 | RGS4 inh valid 29.0% | M3R Ca ctr 61.0% | M3R basal Ca ctr inactive
Cc1nn(CC(=O)N2CCOCC2)c(=O)c2ccccc12	none
O=C1NC(=S)S/C1=C\c1coc2ccc(O)cc2c1=O	RGS4 block 6.34 | RGS4 inh valid 26.0% | M3R Ca ctr 65.0% | M3R basal Ca ctr inactive
NCCOc1ccc(C23CC4CC(CC(C4)C2)C3)cc1	RGS4 block 10.9 | RGS4 inh valid 20.0% | M3R Ca ctr inactive | M3R basal Ca ctr 72.0%
CCc1c(O)nc(SCC(=O)Nc2nc3ccccc3s2)n(C2CCCCC2)c1=O	RGS4 block 5.83 | RGS4 inh valid 37.0% | M3R Ca ctr inactive | M3R basal Ca ctr inactive
CC(C)c1ccc(/C=C(\c2nc3ccccc3[nH]2)S(=O)(=O)c2ccccc2)cc1	none
